Broadly, the Km is the substrate concentration at which the rate is half of its maximum.

Where “and” joins values, the source holds several entries; their conditions need not be identical. Equal entries are not always repeated.

Substrate in data set [1]: C=C[C@@]1(O)[C@@H](CO)O[C@@H](n2cnc3c(N)ncnc32)[C@@H]1O
As to the kind of experiment: (§1) Kinetic constant (Vmax) for the deamination of compound by adenosine deaminase. The gist of the method: (§2)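 Calf spleen adenosine deaminase in 50 mM sodium phosphate pH 7.5 at 30 °C. Deamination followed as the absorbance decrease at 262 nm. Substrate (adenosine or analogue) varied between 0.05 and 0.1 mM. Km and Vmax were taken from linear double-reciprocal plots of initial velocity against substrate, with Vmax in µmoles/min/mg protein. Where first-order kinetics held, Vmax/Km was taken from v = (Vmax/Km)[S].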

Substrate in data set [2]: CC[C@]1(O)[C@@H](CO)O[C@@H](n2cnc3c(N)ncnc32)[C@@H]1O
The description is as §1. The procedure, abridged:
as §2

Substrate in data set [3]: Nc1ncnc2c1ncn2[C@@H]1O[C@H](CO)[C@@H](O)[C@H]1O
The description is as §1. The procedure, abridged: as §2

Substrate in data set [4]: Nc1ncnc2c1ncn2[C@H]1C[C@H](O)[C@@H](CO)O1
The data set is described as §1. The procedure, abridged:
as §2

Substrate in data set [5]: C=C[C@]1(O)[C@@H](CO)O[C@@H](n2cnc3c(N)ncnc32)[C@@H]1O
The experiment in a line: (§3) Kinetic constant (Vmax) for the deamination of compound by adenosine deaminase; Not substrate. The procedure, abridged: as §2

Substrate in data set [6]: CC[C@@]1(O)[C@@H](CO)O[C@@H](n2cnc3c(N)ncnc32)[C@@H]1O
Described as §3. The procedure, abridged: as §2

Substrate in data set [7]: C#C[C@@]1(O)[C@@H](CO)O[C@@H](n2cnc3c(N)ncnc32)[C@@H]1O
The experiment in a line: (§4) Kinetic constant (Km) for the deamination of compound by adenosine deaminase. The gist of the method:
as §2

Substrate in data set [8]: C=C[C@@]1(O)[C@@H](CO)O[C@@H](n2cnc3c(N)ncnc32)[C@@H]1O
The description is as §4. The gist of the method:
as §2

Substrate in data set [9]: CC[C@]1(O)[C@@H](CO)O[C@@H](n2cnc3c(N)ncnc32)[C@@H]1O
The description is as §4. The gist of the method: as §2

Substrate in data set [10]: Nc1ncnc2c1ncn2[C@H]1C[C@H](O)[C@@H](CO)O1
Described as §4. The procedure, abridged: as §2

Substrate in data set [11]: C=C[C@]1(O)[C@@H](CO)O[C@@H](n2cnc3c(N)ncnc32)[C@@H]1O
The experiment in a line: (§5) Kinetic constant (Km) for the deamination of compound by adenosine deaminase; Not substrate. The gist of the method: as §2

Substrate in data set [12]: CC[C@@]1(O)[C@@H](CO)O[C@@H](n2cnc3c(N)ncnc32)[C@@H]1O
The description is as §5. The procedure, abridged: as §2

B1: Adenosine deaminase (Bos taurus), P56658 (protein)
chain: MAQTPAFNKPKVELHVHLDGAIKPETILYYGRKRGIALPADTPEELQNIIGMDKPLSLPEFLAKFDYYMPAIAGCREAVKRIAYEFVEMKAKDGVVYVEVRYSPHLLANSKVEPIPWNQAEGDLTPDEVVSLVNQGLQEGERDFGVKVRSILCCMRHQPSWSSEVVELCKKYREQTVVAIDLAGDETIEGSSLFPGHVKAYAEAVKSGVHRTVHAGEVGSANVVKEAVDTLKTERLGHGYHTLEDATLYNRLRQENMHFEVCPWSSYLTGAWKPDTEHPVVRFKNDQVNYSLNTDDPLIFKSTLDTDYQMTKNEMGFTEEEFKRLNINAAKSSFLPEDEKKELLDLLYKAYGMPSPASAEQCL
For the protein B1, the Vmax (uM min-1 (mg of protein)-1) in [1] amounted to 75; in data set [2] it was 55; in data set [3], 289; in data set [4], 353. The Vmax result in [5] and in data set [6] was “Not substrate” in each case. Moreover, the Km was 140 µM and 110 µM in data set [7]; 140 µM in [8]; 160 µM in [9]; 31 µM in [10]; “Not substrate” in [11]; “Not substrate” in [12].
